From ChEMBL document CHEMBL1125639, “Synthesis and resolution of (+-)-7-chloro-8-hydroxy-1-(3'-iodophenyl)-3-methyl-2,3,4,5-tetrahydro- 1H-3- benzazepine (TISCH): a high affinity and selective iodinated ligand for CNS D1 dopamine receptor” (J Med Chem, 1991)
“And” between values parts separate entries of the source, which are not always exact repeats. Equal values may be shown once.

Key:
Rattus norvegicus [1] = assay: Biodistribution of compound in rats liver after an intravenous injection was measured at 24 hr; format: ADME, organism-based; conditions: in vivo
In short: (§1)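 Male Sprague-Dawley rats (225-300 g), free access to food and water. Under ether anesthesia, given 0.2 mL saline containing 125I-labelled ligand (2-5 μCi, ~2200 Ci/mmol) into the femoral vein. Killed by cardiac excision at set times. Organs removed, weighed and gamma-counted. % dose/organ is taken against diluted injectate aliquots, with blood and muscle assumed to be 7% and 40% of body weight. Mean of 3 rats ± std dev.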

Rattus norvegicus [2] = assay: (§2) Biodistribution ratio measured as the ratio of compound present in brain to that of blood at 4 hr after intravenous injection; format: ADME, organism-based; conditions: brain, 4 h
In short: (§3)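 Male Sprague-Dawley rats (225-300 g) given 0.2 mL saline containing [125I]-labeled ligand (2-5 μCi, ~2200 Ci/mmol) via femoral vein under ether anesthesia; sacrificed at set times by cardiac excision. Brain and blood weighed and gamma-counted against diluted injectate; ratio taken from % dose/gram values, 3 rats per time point.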

[3] = as §2; format: ADME, organism-based; conditions: rat; in short: as §3
Rattus norvegicus [4] = assay: Biodistribution of compound in rats kidney after an intravenous injection was measured at 4 hr; format: ADME, organism-based; conditions: in vivo; in short: as §1
Rattus norvegicus [5] = assay: Biodistribution of compound in rats thyroid after an intravenous injection was measured at 1 hr; format: ADME, organism-based, Thyroid gland; conditions: in vivo; in short: as §1
Rattus norvegicus [6] = assay: Biodistribution of compound in rats brain after an intravenous injection was measured at 1 hr; format: ADME, organism-based; conditions: in vivo
In short: (§4)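 Rats (male Sprague-Dawley, 225-300 g) given the 125I ligand (2-5 μCi, ~2200 Ci/mmol) in 0.2 mL saline via the femoral vein under ether anesthesia, then killed at set times. Whole brain removed, weighed and gamma-counted. % dose/organ is taken against diluted injectate aliquots. Mean of 3 rats ± std dev.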

Rattus norvegicus [7] = assay: Biodistribution of compound in rats blood after an intravenous injection was measured at 1 hr; format: ADME, organism-based; conditions: in vivo; in short: as §1
Rattus norvegicus [8] = assay: Regional brain distribution of compound in rats striatum after an intravenous injection was measured at 30 min; format: ADME, organism-based; conditions: in vivo, 0.5 h
In short: (§5)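 After femoral-vein injection of [125I]-labeled ligand (2-5 μCi, ~2200 Ci/mmol, 0.2 mL saline, ether anesthesia) into male Sprague-Dawley rats (225-300 g), brains were dissected into cortex, striatum and cerebellum, weighed and gamma-counted. % dose/gram calculated against diluted initial dose; regional ratio = % dose/gram of region divided by that of cerebellum.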

Rattus norvegicus [9] = assay: Biodistribution of compound in rats liver after an intravenous injection was measured at 4 hr; format: ADME, organism-based; conditions: in vivo; in short: as §1
Rattus norvegicus [10] = assay: Biodistribution of compound in rats blood after an intravenous injection was measured at 2 min; format: ADME, organism-based; conditions: in vivo; in short: as §1
Rattus norvegicus [11] = assay: Biodistribution of compound in rats brain after an intravenous injection was measured at 4 hr; format: ADME, organism-based; conditions: in vivo; in short: as §4
Rattus norvegicus [12] = assay: Biodistribution of compound in rats liver after an intravenous injection was measured at 2 min; format: ADME, organism-based; conditions: in vivo; in short: as §1
Rattus norvegicus [13] = assay: Biodistribution of compound in rats heart after an intravenous injection was measured at 30 min; format: ADME, organism-based; conditions: in vivo, 0.5 h; in short: as §1
Rattus norvegicus [14] = assay: Biodistribution of compound in rats lung after an intravenous injection was measured at 1 hr; format: ADME, organism-based; conditions: in vivo; in short: as §1
Rattus norvegicus [15] = assay: Biodistribution of compound in rats lung after an intravenous injection was measured at 4 hr; format: ADME, organism-based; conditions: in vivo; in short: as §1
Rattus norvegicus [16] = assay: Biodistribution of compound in rats heart after an intravenous injection was measured at 24 hr; format: ADME, organism-based; conditions: in vivo; in short: as §1
Rattus norvegicus [17] = assay: Biodistribution of compound in rats skin after an intravenous injection was measured at 4 hr; format: ADME, organism-based, Zone of skin; conditions: in vivo; in short: as §1
Rattus norvegicus [18] = assay: Biodistribution of compound in rats thyroid after an intravenous injection was measured at 2 min; format: ADME, organism-based, Thyroid gland; conditions: in vivo
In short: (§6)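 Male Sprague-Dawley rats (225-300 g), free access to food and water; under ether anesthesia, 0.2 mL saline containing [125I]-labeled ligand (2-5 μCi, ~2200 Ci/mmol) injected into femoral vein; killed by cardiac excision under ether at set times. […] removed, weighed, gamma-counted; % dose/organ from comparison with diluted aliquots of injectate; mean of 3 rats ± std dev.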

Rattus norvegicus [19] = assay: Biodistribution of compound in rats thyroid after an intravenous injection was measured at 30 min; format: ADME, organism-based, Thyroid gland; conditions: in vivo, 0.5 h; in short: as §6
Rattus norvegicus [20] = assay: Biodistribution of compound in rats lung after an intravenous injection was measured at 24 hr; format: ADME, organism-based; conditions: in vivo; in short: as §1
Rattus norvegicus [21] = assay: Regional brain distribution of compound in rats striatum after an intravenous injection was measured at 4 hr; format: ADME, organism-based; conditions: in vivo; in short: as §5
Rattus norvegicus [22] = assay: Biodistribution of compound in rats skin after an intravenous injection was measured at 1 hr; format: ADME, organism-based, Zone of skin; conditions: in vivo; in short: as §1
Rattus norvegicus [23] = assay: Biodistribution of compound in rats lung after an intravenous injection was measured at 2 min; format: ADME, organism-based; conditions: in vivo; in short: as §1
Rattus norvegicus [24] = assay: Regional brain distribution of compound in rats cerebellum after an intravenous injection was measured at 1 hr; format: ADME, organism-based; conditions: in vivo; in short: as §5
Rattus norvegicus [25] = assay: Biodistribution of compound in rats thyroid after an intravenous injection was measured at 4 hr; format: ADME, organism-based, Thyroid gland; conditions: in vivo; in short: as §6
Rattus norvegicus [26] = assay: Biodistribution of compound in rats kidney after an intravenous injection was measured at 1 hr; format: ADME, organism-based; conditions: in vivo; in short: as §1
Rattus norvegicus [27] = assay: Regional brain distribution of compound in rats cerebellum after an intravenous injection was measured at 2 min; format: ADME, organism-based; conditions: in vivo; in short: as §5
Rattus norvegicus [28] = assay: Biodistribution of compound in rats kidney after an intravenous injection was measured at 2 min; format: ADME, organism-based; conditions: in vivo; in short: as §1

Biodistribution (Rattus norvegicus [1]): 3.84
Biodistribution (Rattus norvegicus [2]): 5.23%
Kp at 4 h [3]: 5.23
Kp at 4 h ([3]; brain / blood): 5.23
Biodistribution (Rattus norvegicus [4]): 0.476
Biodistribution (Rattus norvegicus [5]): 0.059
Biodistribution (Rattus norvegicus [6]): 0.568
Biodistribution (Rattus norvegicus [7]): 0.847
Biodistribution (Rattus norvegicus [8]): 7.09% and 5.23%
Biodistribution (Rattus norvegicus [9]): 7.638
Biodistribution (Rattus norvegicus [10]): 3.28
Biodistribution (Rattus norvegicus [11]): 0.102
Biodistribution (Rattus norvegicus [12]): 15.78
Biodistribution (Rattus norvegicus [13]): 0.137
Biodistribution (Rattus norvegicus [14]): 0.621
Biodistribution (Rattus norvegicus [15]): 0.122
Biodistribution (Rattus norvegicus [16]): 0.001
Biodistribution (Rattus norvegicus [17]): 1.14
Biodistribution (Rattus norvegicus [18]): 0.121
Biodistribution (Rattus norvegicus [19]): 0.042 and 0.042%
Biodistribution (Rattus norvegicus [20]): 0.012
Biodistribution (Rattus norvegicus [21]): 0.6
Biodistribution (Rattus norvegicus [22]): 7.42
Biodistribution (Rattus norvegicus [23]): 10.18
Biodistribution (Rattus norvegicus [24]): 0.129
Biodistribution (Rattus norvegicus [25]): 0.118
Biodistribution (Rattus norvegicus [26]): 0.883
Biodistribution (Rattus norvegicus [27]): 1.03
Biodistribution (Rattus norvegicus [28]): 4.92
SMILES: CN1CCc2cc(Cl)c(O)cc2[C@@H](c2cccc(I)c2)C1
